According to ChEMBL document CHEMBL1138799, “4-benzyl- and 4-benzoyl-3-dimethylaminopyridin-2(1H)-ones, a new family of potent anti-HIV agents: optimization and in vitro evaluation against clinically important HIV mutant strains” (J Med Chem, 2004):
pIC50: −log10 of the molar value.

Legend:
[1] = tested on: Human immunodeficiency virus 1; experiment: Inhibitory activity against HIV-1 mutant strain 103N; format: functional, organism-based
In short: (§1)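 Mutant HIV-1 made by recombining mutant PR-RT sequence into a PR-RT-deleted HXB2 proviral clone. Serial compound concentrations plated, then virus (200 CCID50/well) and MT4 cells (30 000 cells/well; RPMI 1640, 10% FCS) added; 5 days at 37 °C, 5% CO2; viability read by MTT. EC50 = concentration giving 50% infection versus drug-free control; mock-infected cultures run in parallel for toxicity.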

[2] = tested on: Human immunodeficiency virus 1; experiment: Inhibitory activity against HIV-1 mutant strain 190S; format: functional, organism-based; in short: as §1
[3] = tested on: Human immunodeficiency virus 1; experiment: Inhibitory activity against HIV-1 mutant strain 100I; format: functional, organism-based; in short: as §1
[4] = tested on: Human immunodeficiency virus 1; experiment: Inhibitory activity against HIV-1 double mutants strain 227L and 106A; format: functional, organism-based; in short: as §1
[5] = tested on: Human immunodeficiency virus 1; experiment: Selectivity index of cytotoxic activity (CC50) to inhibitory activity (IC50) relative to LAI cell line; format: functional
In short: (§2)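 MT4 human T-lymphoblastoid cells were grown in RPMI 1640 with 10% fetal calf serum and antibiotics at 37 °C and 5% CO2. A compound concentration series was combined with HIV-1 LAI at 200 CCID50/well and 30 000 cells/well. Mock-infected cultures with the same concentrations were run in parallel to measure cytotoxicity. After 5 days, cell viability was read by MTT colorimetry. EC50 is the concentration giving 50% infection versus the drug-free control.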

[6] = tested on: Human immunodeficiency virus 1; experiment: Inhibitory activity against HIV-1 mutant strain 138K; format: functional, organism-based; in short: as §1
[7] = tested on: Human immunodeficiency virus 1; experiment: Inhibitory activity against HIV-1 mutant strain 190A; format: functional, organism-based; in short: as §1
[8] = tested on: Human immunodeficiency virus 1; experiment: Inhibitory activity against HIV-1 mutant strain 181C; format: functional, organism-based; in short: as §1
[9] = tested on: Human immunodeficiency virus 1; experiment: Inhibitory activity against HIV-1 mutant strain 227C; format: functional, organism-based; in short: as §1
[10] = tested on: Human immunodeficiency virus 1; experiment: Inhibitory activity against HIV-1 double mutants strain 100I and 103N; format: functional, organism-based; in short: as §1
[11] = tested on: Human immunodeficiency virus 1; experiment: Inhibitory activity against HIV-1 double mutants strain 103N and 181C; format: functional, organism-based; in short: as §1
[12] = tested on: Human immunodeficiency virus 1; experiment: Inhibitory activity against HIV-1 mutant strain 188L; format: functional, organism-based; in short: as §1
[13] = tested on: Human immunodeficiency virus 1; experiment: Inhibitory activity against HIV-1 mutant strain 179E; format: functional, organism-based; in short: as §1
[14] = tested on: Human immunodeficiency virus 1; experiment: Inhibitory activity against HIV-1 double mutants strain 101E and 103N; format: functional, organism-based; in short: as §1
[15] = tested on: Human immunodeficiency virus 1; experiment: Inhibitory activity against HIV-1 mutant strain 101E; format: functional, organism-based; in short: as §1
[16] = tested on: Human immunodeficiency virus 1; experiment: Inhibitory activity against wild type HIV-1 LAI cell line; format: functional, organism-based; details: Human immunodeficiency virus 1, LAI; in short: as §2

SMILES	pIC50 [1]	pIC50 [2]	pIC50 [3]	pIC50 [4]	Selectivity index [5]	pIC50 [6]	pIC50 [7]	pIC50 [8]	pIC50 [9]	pIC50 [10]	pIC50 [11]	pIC50 [12]	pIC50 [13]	pIC50 [14]	pIC50 [15]	pIC50 [16]
CCc1c(C)nc(O)c(N(C)C)c1C(=O)c1cc(Cl)cc(Cl)c1	8.00	8.52	8.10	7.22	5010	8.00	8.00	7.52	6.20	6.30	6.82	6.51	8.00	7.40	8.00	8.70
CCc1c(C)nc(O)c(N(C)C)c1Cc1cc(Cl)cc(Cl)c1	7.70	–	7.30	6.30	3980	–	–	6.80	6.15	6.51	6.30	6.20	–	6.70	–	8.10
CCc1c(C)nc(O)c(N(C)C)c1C(=O)c1ccc(C)o1	6.60	–	–	–	10000	–	–	5.80	–	–	–	4.30	–	–	–	8.00
CCc1c(C)nc(O)c(N(C)C)c1C(=O)c1cccc(-c2cccnc2)c1	7.30	–	–	–	126	–	–	5.00	–	–	–	5.00	–	–	–	8.22
CCc1c(C)nc(O)c(N(C)C)c1C(=O)c1cccc(/C=C\C#N)c1	8.52	–	–	–	25100	–	–	8.00	–	–	–	7.40	–	–	–	8.40
CCc1c(C)nc(O)c(N(C)C)c1Cc1cccc(OC)c1	7.00	–	–	–	12600	–	–	6.49	–	–	–	6.51	–	–	–	8.40
CCc1c(C)nc(O)c(N(C)C)c1C(=O)c1ccc(OC)c(C)c1	5.80	–	–	–	200	–	–	4.00	–	–	–	4.00	–	–	–	7.15
CCc1c(C)nc(O)c(N(C)C)c1C(=O)c1cccc(/C=C/c2cccnc2)c1	7.70	–	–	–	3160	–	–	7.22	–	–	–	6.82	–	–	–	8.52
CCc1c(C)nc(O)c(N(C)C)c1Cc1cccnc1	6.41	–	–	–	6310	–	–	6.00	–	–	–	5.40	–	–	–	8.00
CCc1c(C)nc(O)c(N(C)C)c1Cc1ccccc1Br	6.60	–	–	–	15900	–	–	6.89	–	–	–	5.70	–	–	–	8.22
CCc1c(C)nc(O)c(N(C)C)c1C(=O)c1cccc(CCC#N)c1	8.00	–	–	–	31600	–	–	6.60	–	–	–	5.70	–	–	–	8.52
CCc1c(C)nc(O)c(N(C)C)c1C(=O)c1cccc(/C(C)=C(\C)C#N)c1	7.70	–	–	–	1580	–	–	6.92	–	–	–	5.80	–	–	–	8.22
CCc1c(C)nc(O)c(N(C)C)c1Cc1ccccc1	6.70	–	–	–	25100	–	–	6.30	–	–	–	5.10	–	–	–	8.40
CCc1c(C)nc(O)c(N(C)C)c1C(=O)c1cccc(Br)c1	7.70	8.52	7.70	7.00	12600	8.30	8.15	6.82	6.59	7.15	6.01	6.10	8.30	7.15	8.00	8.70
CCc1c(C)nc(O)c(N(C)C)c1Cc1cccc(Br)c1	7.00	–	–	–	25100	–	–	8.22	–	–	–	5.60	–	–	–	8.40
CCc1c(C)nc(O)c(N(C)C)c1Cc1ccccc1C	5.90	–	–	–	3980	–	–	6.00	–	–	–	5.10	–	–	–	7.70

SMILES	pIC50 [1]	pIC50 [2]	pIC50 [3]	pIC50 [4]	Selectivity index [5]	pIC50 [6]	pIC50 [7]	pIC50 [8]	pIC50 [9]	pIC50 [10]	pIC50 [11]	pIC50 [12]	pIC50 [13]	pIC50 [14]	pIC50 [15]	pIC50 [16]
CCc1c(C)nc(O)c(N(C)C)c1Cc1cc(F)cc(F)c1	7.52	–	–	–	7940	–	–	7.00	–	–	–	6.30	–	–	–	8.00
CCc1c(C)nc(O)c(N(C)C)c1C(=O)c1cccc(CC#N)c1	8.22	–	–	–	31600	–	–	6.92	–	–	–	6.00	–	–	–	9.00
C/C=C/c1cccc(C(=O)c2c(CC)c(C)nc(O)c2N(C)C)c1	6.82	–	–	–	10000	–	–	6.41	–	–	–	6.41	–	–	–	8.30
CCc1c(C)nc(O)c(N(C)C)c1C(=O)c1cccc(N)c1	6.30	–	–	–	2510	–	–	5.00	–	–	–	5.00	–	–	–	8.00
CCOC(=O)/C=C/c1cccc(C(=O)c2c(CC)c(C)nc(O)c2N(C)C)c1	8.00	–	–	–	3160	–	–	6.82	–	–	–	6.82	–	–	–	8.52
CCc1c(C)nc(O)c(N(C)C)c1C(=O)c1cccc(C(C)C#N)c1 (stereo unspecified)	8.10	–	–	–	31600	–	–	6.92	–	–	–	6.60	–	–	–	8.52
CCc1c(C)nc(O)c(N(C)C)c1Cc1cccc(Cl)c1	7.40	–	–	–	20000	–	–	7.10	–	–	–	5.80	–	–	–	8.30
CCc1c(C)nc(O)c(N(C)C)c1Cc1cccc(F)c1	7.22	–	–	–	39800	–	–	6.80	–	–	–	5.80	–	–	–	8.70
CCc1c(C)nc(O)c(N(C)C)c1C(=O)c1cccc(C(C)=O)c1	6.92	–	–	–	3160	–	–	6.00	–	–	–	5.00	–	–	–	8.00
CCc1c(C)nc(O)c(N(C)C)c1C(=O)c1cccc(C#N)c1	8.22	8.70	8.00	7.30	6310	8.40	8.30	7.40	6.66	7.52	6.96	6.41	8.40	7.70	8.15	8.70
CCc1c(C)nc(O)c(N(C)C)c1C(=O)c1cccs1	6.51	–	–	–	6310	–	–	5.40	–	–	–	4.00	–	–	–	8.00
CCc1c(C)nc(O)c(N(C)C)c1Cc1cccc(C)c1	7.70	–	–	–	39900	–	–	7.22	–	–	–	6.00	–	–	–	8.70
CCc1c(C)nc(O)c(N(C)C)c1C(=O)c1cc(Br)cs1	7.00	–	–	–	10000	–	–	6.20	–	–	–	5.00	–	–	–	8.52
Cc1ccnc2c1NC(=O)c1cccnc1N2C1CC1 [NEVIRAPINE]	–	7.40	6.51	7.70	–	7.30	–	5.00	6.89	–	7.40	4.00	6.72	6.30	6.51	7.52
CCc1c(C)nc(O)c(N(C)C)c1Cc1cn(C)c2ccccc12	6.41	–	–	–	2510	–	–	6.51	–	–	–	6.60	–	–	–	7.52
CCc1c(C)nc(O)c(N(C)C)c1C(=O)c1cccc(CO)c1	6.44	–	–	–	2940	–	–	5.41	–	–	–	4.73	–	–	–	7.30
